Shown are actives, neighbours in structure and some others; about 3% of the full set was active somewhere.
AI-2 QS mod: modulators of Vibrio harveyi AI-2 quorum sensing system | Vibrio harveyi JMH597 AI-2 luminescence/OD600 ratio, 9 h; stronger effect = lower value; strain lacks LuxN and CqsS sensors; 0 = neutral-control median | activity change, % at 7.5 µM | hit rate 0.4% among 300,000; in the data active means activity change below about -75%, passing the limit was not always enough; inconclusive means no clear call, values can overlap the other calls;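 further: luminescence divided by OD600 gain over 9 h not by final OD600 alone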
Yeast superoxide: lowers age-related superoxide in aged yeast cells; S. cerevisiae aged cells, superoxide DHE fluorescence; stronger effect = lower value; superoxide response (% of plate mean), % at 10 µM; hit rate 0.18% among 330,000; AID 2690;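 active means superoxide response under a set limit, about three screen SD below normal, cut at about 65% in these data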;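 further: yeast aged for seven days with compound at 30 °C before DHE staining; 100% = average MFI of all compound-treated wells on the plate with controls excluded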
NRP1-CendR mod: NRP-1/CendR interaction modulation; O14786; FAM-RPARPAR peptide binding to NRP-1, fluorescence polarization; inhibition, % at 25 µM; hit rate 0.85% among 360,000; AID 602438;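 active means inhibition or corrected inhibition above about 18%, plus a signal ratio from 0.5 to 1.5, limit read from the data, passing the limit was not always enough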
Target sequence (O14786 whole entry, looked up): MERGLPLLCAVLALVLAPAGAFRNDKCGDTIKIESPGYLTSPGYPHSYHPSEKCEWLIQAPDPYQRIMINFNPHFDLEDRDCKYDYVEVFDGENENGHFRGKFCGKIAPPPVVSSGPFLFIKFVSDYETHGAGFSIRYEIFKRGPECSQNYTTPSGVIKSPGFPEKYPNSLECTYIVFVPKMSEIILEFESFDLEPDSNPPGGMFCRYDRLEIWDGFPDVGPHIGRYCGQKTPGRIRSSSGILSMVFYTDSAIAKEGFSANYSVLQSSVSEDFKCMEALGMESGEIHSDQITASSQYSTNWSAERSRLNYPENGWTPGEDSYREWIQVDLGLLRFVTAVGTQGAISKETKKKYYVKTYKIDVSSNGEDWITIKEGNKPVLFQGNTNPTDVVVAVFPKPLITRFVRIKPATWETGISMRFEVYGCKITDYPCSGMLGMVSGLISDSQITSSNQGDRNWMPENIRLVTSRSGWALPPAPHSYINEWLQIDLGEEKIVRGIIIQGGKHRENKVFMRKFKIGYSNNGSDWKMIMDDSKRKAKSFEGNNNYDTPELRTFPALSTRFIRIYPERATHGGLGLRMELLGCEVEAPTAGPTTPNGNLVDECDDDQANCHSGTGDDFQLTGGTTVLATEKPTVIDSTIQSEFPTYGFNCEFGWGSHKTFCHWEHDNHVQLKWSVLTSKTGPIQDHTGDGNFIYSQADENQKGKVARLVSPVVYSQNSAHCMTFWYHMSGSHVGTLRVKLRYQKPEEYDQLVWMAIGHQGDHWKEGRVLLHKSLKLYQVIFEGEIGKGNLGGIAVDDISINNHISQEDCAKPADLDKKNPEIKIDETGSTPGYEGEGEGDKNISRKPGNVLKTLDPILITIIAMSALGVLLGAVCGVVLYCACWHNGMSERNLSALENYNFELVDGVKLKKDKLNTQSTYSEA
V-ATPase pH: yeast V-ATPase proton transport regulation by pHLuorin. hit rate 0.37% among 350,000. AID 504577. S. cerevisiae, pHLuorin cytosolic pH fluorescence. response, % at 10 µM; in the data active means response mostly above about 7.3%, no sharp cut-off; inactive means mostly below about 5.4%; further: actives read high
T cruzi repl: T. cruzi replication inhibition. T. cruzi beta-gal in NIH3T3, luminescence, 90 h. inhibition, % (test concentration not listed). hit rate 1.4% among 300,000. AID 1885;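 active means mean inhibition across valid replicates above about 55%, limit read from the data; inconclusive means mean below that limit but half or more replicates reach it; inactive means mean below it, under half of replicates reach it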;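 further: signal also drops with host cell toxicity which is not excluded here; 0% = plate median of DMSO wells and 100% = zero luminescence signal; higher percent means less beta-gal luminescence so fewer parasites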
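System: Mouse NIH/3T3 fibroblasts infected with β-gal-expressing T. cruzi Tulahuen C4 | Quantity: NIH/3T3 cells, 5,000 per well | Reagent: 5000 reporter trypomastigotes per well | Dosing: Compound pinned at 50 nL/well, DMSO | Schedule: 3 h host attachment, then at least 90 h co-culture | Detection: GalScreen luminescence, 60 min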
HIF activator: HIF pathway transcriptional activation; U2OS HRE-luciferase reporter, luminescence; normalized: DMSO 0%, desferrioxamine 100%; activation, % at 7.5 µM (by protocol); hit rate 0.32% among 300,000;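 active means mean activation of at least 10% of the iron chelator positive control signal, with at least half of replicates also reaching 10%; inconclusive means mean and replicate majority disagree about reaching 10%; inactive means mean and most replicates under 10%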
JMH597 growth rt: retest: blocks Vibrio harveyi JMH597 growth | shares compounds with AI-2 QS mod | OD600 absorbance, 9 h; lacks LuxN and CqsS sensors | growth inhibition, % at 7.5 µM | hit rate 1% among 750 | AID 2726;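 active means every replicate shows growth inhibition above 50%; inconclusive means at least half, but not all, replicates pass that cutoff; inactive means fewer than half of replicates pass it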
BB721 lum counter: retest counter-screen: lowers luminescence of constitutive-QS Vibrio harveyi BB721; hit rate 95% among 750; inhibition, % at 7.5 µM; shares compounds with AI-2 QS mod; 9 h;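 active means inhibition above about 80% in every replicate, not just on average, limit read from the data; inconclusive means at least half of replicates past the limit, but not all; inactive means fewer than half of replicates past the limit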
BB721 growth rt: retest Vibrio harveyi BB721 growth inhibition; shares compounds with AI-2 QS mod; OD600 absorbance, 9 h; growth inhibition, % at 7.5 µM; hit rate 3% among 750; AID 2728;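 active means every replicate shows growth inhibition above 50%; inconclusive means at least half but not all replicates above 50% inhibition; inactive means under half of replicates above 50% inhibition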
JMH597 AI-2 mod: Vibrio harveyi AI-2 signaling luminescence modulation – JMH597 strain, confirmation. shares compounds with AI-2 QS mod. Vibrio harveyi JMH597 AI-2 quorum sensing luminescence, 9 h; luxN and CqsS knockout, AI-2 only. inhibition, % at 7.5 µM. hit rate 97% among 750;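 active means every replicate shows more than 75% inhibition of signal versus neutral control wells; inconclusive means half to three quarters of replicates exceed 75% inhibition; inactive means fewer than half of replicates exceed 75% inhibition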
* = called active by the depositor; ? = inconclusive; . = not tested or not shown.

SMILES	AI-2 QS mod	Yeast superoxide	NRP1-CendR mod	V-ATPase pH	T cruzi repl	HIF activator	JMH597 growth rt	BB721 lum counter	BB721 growth rt	JMH597 AI-2 mod
O=C(CCC1CCCCC1)Nc1ccccc1O	-85*	97	10	-1	-4	6	24	94*	24	94*
CCc1ccc2nc3nc(C)cc(C)c3c(N)c2c1	13	109	-20	-5	13	1	.	.	.	.
Clc1nc(-c2ccccc2)ncc1Oc1ccccc1	-85*	102	8	0	-1	1	18	97*	22	98*
Cc1cccc(NC(=O)CSCC(=O)N2CCN(c3cccc(C(F)(F)F)c3)CC2)c1	.	84	8	0	.	.	.	.	.	.
COc1ccc(NC(=O)CSc2nnc(-c3ccccc3)n2N)cc1	20	104	-6	2	-4	1	.	.	.	.
c1ccc(Cc2ccc(OCCn3cncn3)cc2)cc1	?	85	-3	-1	-2	0	7	89*	10	93*
O=C(CCC(=O)N(CC(=O)NC1CCCCC1)Cc1ccccc1)Nc1ccccn1	14	99	-1	-4	-1	0	.	.	.	.
O=C(CNC(=O)c1ccccc1)N/N=C/c1ccccc1Cl	-90*	100	-3	4	-12	0	21	96*	15	97*
Brc1ccc(CSc2nnc(-c3cccnc3)o2)cc1	-94*	109	-1	2	-5	0	1	98*	0	99*
CCc1ccc(NC(=O)COc2ccc(Br)cn2)cc1	-84*	101	16	0	1	1	-16	95*	1	96*
CN1CCN(c2nc(-c3ccccc3)ncc2S(=O)(=O)c2ccccc2)CC1	10	89	0	1	19	-1	.	.	.	.
CCc1cccc(OCC(=O)Nc2ccc(S(=O)(=O)N3CCCC3)cc2)c1	-90*	99	-5	-2	2	-1	43	97*	?	98*
CN1CCN(CCC(=O)N/N=C/c2cc([N+](=O)[O-])ccc2O)CC1	26	93	-14	-5	2	0	.	.	.	.
COc1ccc(CNC(=O)/C=C/c2ccccc2[N+](=O)[O-])cc1	-80*	100	-7	5	17	0	14	95*	3	96*
O=C(O)CSc1nnnn1C1CCCCC1	12	112	8	2	6	0	.	.	.	.
Cc1ccc(NC(=O)CSc2nnc(/N=C/N(C)C)s2)cc1	38	96	2	-3	6	0	.	.	.	.
Cc1ccc(S(=O)(=O)N2CCCCC2)cc1NC(=O)c1ccc2c(c1)OCO2	5	102	-9	-2	-2	0	.	.	.	.
COc1ccccc1N1C(=O)C(Cl)=C(Nc2ccccc2O)C1=O	36	.	-68	-3	24	1	.	.	.	.
CC(C)c1ccc(O)c(NC(=O)c2cncc(Br)c2)c1	-94*	98	-13	5	0	1	8	98*	32	98*
CCC1(c2ccccc2)NC(=O)N(CC(=O)Nc2ccc3c(c2)OCO3)C1=O (centres undefined)	-93*	100	14	1	-2	1	28	96*	30	97*
O=C(CCN1C(=O)CSC1=O)Nc1ccc(Br)cc1	-80*	94	12	0	-16	0	13	13	9	9
Nc1ccccc1S(=O)(=O)NCCCCc1ccccc1	-89*	93	-13	2	-18	0	-4	95*	5	96*
CCOC(=O)c1ccc(NC(=O)CSc2nc3ncccc3[nH]2)cc1	-91*	102	-6	-1	-3	2	31	97*	40	97*
Cc1ccc(CNc2oc(-c3cccs3)nc2C#N)cc1	-94*	94	1	-1	6	0	30	97*	?	98*
Cc1cccc(OCC(=O)Nc2cc(C)ccc2O)c1	-85*	111	1	-1	1	1	34	96*	29	97*
SMILES	AI-2 QS mod	Yeast superoxide	NRP1-CendR mod	V-ATPase pH	T cruzi repl	HIF activator	JMH597 growth rt	BB721 lum counter	BB721 growth rt	JMH597 AI-2 mod
O=C(O)c1ccc2c(c1)C(=O)N(c1ccccc1-c1ccccc1)C2=O	-3	109	4	0	-7	0	.	.	.	.
COc1cccc(C(=O)NCc2nnc(SCC(=O)Nc3nccs3)n2-c2ccccc2)c1	24	92	5	-2	-13	0	.	.	.	.
O=C(NNc1nc(-c2ccc(Br)cc2)cs1)c1ccco1	-85*	108	4	5	10	0	63*	95*	69*	97*
O=C(N/N=C\c1ccc(Cl)s1)C1COc2ccccc2O1 (centres undefined)	4	104	16	0	-9	3	.	.	.	.
COC(=O)C1CCCCN1C(=O)c1cc(COc2cccc3cnccc23)on1 (centres undefined)	-91*	93	1	0	1	1	8	92*	25	95*
COc1ccc(OCc2cc(C(=O)N3CCCCCCC3)no2)c(Cl)c1	31	105	14	1	8	4	.	.	.	.
COc1cc(CC(=O)OCC(=O)NC(C)c2ccccc2)cc(OC)c1OC (centres undefined)	.	100	9	-3	.	.	.	.	.	.
O=C(/C=C/c1ccc(Br)o1)NCc1ccccc1	-90*	106	-10	-2	13	0	13	97*	19	97*
CCc1ccc([C@@H]2CC=C(C(=O)O)[C@H](c3ccc(Br)cc3)N2S(=O)(=O)c2ccc(C)cc2)cc1	.	87	-56	0	.	.	.	.	.	.
CC(=O)Nc1ccc(C(=O)OCc2ccccc2Cl)cc1	-40	116	-1	.	-7	0	.	.	.	.
NC(=S)Nc1cc(Cl)cc(Cl)c1	-82*	118	-1	0	11	0	-12	65	-22	?
CCc1ccc(OCC(=O)Nc2ccncc2)c(Br)c1	-81*	86	12	3	-38	13*	30	?	-22	100*
Nc1nc(-c2ccc(Oc3ccccc3)cc2)cs1	-95*	106	-4	4	3	1	-32	96*	-94	98*
O=C(Nc1cnn(Cc2ccc(Cl)cc2)c1)c1cccs1	-89*	101	18	-1	-2	0	26	96*	-9	97*

Bioassay records: PubChem BioAssay, several laboratories
